ARNT TACC3 PPI – ARNT/TACC3 interaction disruption; Q9Y6A5; AlphaScreen His-ARNT PAS-B/GST-TACC3 binding, luminescence; TACC3 fragment carries E629A point mutation; inhibition, % at 9.99 µM; hit rate 0.66% among 390,000;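 active = mean inhibition of replicates at least 50% and at least half of replicates each reaching 50%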;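 note: 0% = complete ARNT plus TACC3 wells and 100% = ARNT alone without TACC3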
Efflux pump inh – blocks antifungal efflux pumps in multiplex yeast assay | AID 485275 | hit rate 0.44% among 330,000 | inhibition, % at 10 µM | S. cerevisiae Candida pump triplex, Nile Red efflux;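 active = plate passing quality check with inhibition over a set limit, or well fluorescence over plate mean plus 4 SD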;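 note: Nile Red retained in pooled yeast measured as flow cytometry median fluorescence; 0% = buffer negative control and 100% = Enniatin B positive control; higher means more Nile Red kept so more efflux inhibition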
SUMO Mot1 rescue – inhibitors of SUMOylation pathway: yeast Mot1-301 growth rescue | S. cerevisiae Mot1-301 growth rescue, ATP luminescence, 38.5C; percent above DMSO median, 100 means doubled | growth rescue, % at 18.8 µM | hit rate 1% among 320,000;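 active = every valid replicate shows activation above 250% relative to neutral control wells; inactive = the rest, any valid replicate at or below 250%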;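 note: OY570 slx delta 5 strain wells were the positive control but not used for scaling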
RTF Ca sens inh – cardiac RTF calcium desensitization. inhibition, % at 7.15 µM. IANBD-labeled cardiac RTF, Ca2+ fluorescence. hit rate 0.12% among 340,000. AID 493244;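 active = inhibition above the mean inhibition of all tested compounds plus 3 SD, cut at about 17% in these data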;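 note: assay run at fixed EC70 calcium of 1.6 mM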
UCH37 inh – inhibitors of human deubiquitinating enzyme UCH37; Q9Y5K5; purified proteasome/UCH37, Ub-AMC cleavage fluorescence; inhibition, % (test concentration not listed); hit rate 0.33% among 330,000; AID 588478;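 active = mean inhibition over replicate wells above about 20%, limit read from the data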;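 note: 0% = compound-free wells with enzyme and 100% = wells lacking proteasome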
Target sequence (Q9Y5K5 whole entry, looked up): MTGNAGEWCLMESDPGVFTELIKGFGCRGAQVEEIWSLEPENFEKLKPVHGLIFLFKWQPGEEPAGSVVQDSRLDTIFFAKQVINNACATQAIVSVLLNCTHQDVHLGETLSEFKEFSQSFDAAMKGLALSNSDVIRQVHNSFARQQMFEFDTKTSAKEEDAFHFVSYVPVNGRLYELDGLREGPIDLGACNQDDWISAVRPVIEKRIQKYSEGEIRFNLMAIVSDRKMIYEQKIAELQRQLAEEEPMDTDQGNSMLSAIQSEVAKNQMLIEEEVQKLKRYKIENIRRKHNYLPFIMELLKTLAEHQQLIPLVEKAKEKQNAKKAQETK
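Schedule: 30 min plus 25 min, room temperature / Material: human UCH37 within purified proteasomes / Technique: AMC fluorescence intensity at 355/460 nm / Buffer or medium: pH 7.4 Tris-HCl (50 mM) with ovalbumin, ATP-MgCl2, DTT / Controls: wells without proteasome as full block, compound-free enzyme plus substrate as uninhibited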
cardiac RTF act – cardiac RTF calcium sensitization | P19429+P45379 | IANBD-labeled TnC RTF fluorescence at EC20 calcium; 0% EC20 calcium, 100% full calcium | activation, % at 7.2 µM | hit rate 0.24% among 340,000 | AID 493008;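 active = activation above the mean over all tested compounds plus 3 SD, cut at about 30% in these data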;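 note: rise in fluorescence read as greater calcium sensitivity of cardiac thin filaments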
ARNT Alpha ctr-1 – interferes with AlphaScreen signal, flagging false ARNT-TACC3 hits; His-ARNT PASB-GST AlphaScreen artifact counter-screen, luminescence; shares compounds with ARNT TACC3 PPI; AID 651705; AC50, µM (highest dose often 68 µM), without a hit: at the top dose activity change, negative = signal decrease; hit rate 50% among 1,200;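 active = every separate test run was called active for a drop in luminescence, with AC50 within twice the top valid dose, actives reach about 71 µM in these data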
ARNT Alpha ctr-2 – counter-screen for ARNT-TACC3 inhibitors: AlphaScreen artifacts. hit rate 70% among 45. AC50, µM. AID 720564. shares compounds with ARNT TACC3 PPI. Dual-tagged His-ARNT PASB-GST AlphaScreen artifact counter-screen;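 active = luminescence drop, with half-maximal potency fitted within twice the sample's top valid dose, cut at about 70 µM in these data; inactive = the rest, including signal moving the wrong way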
* hit, by the source's call; i = inactive; / = no result given; + = active, no number; [ ] = another dose, or the depositor's remark. Hits are enriched below; roughly 2.1% of the tested compounds scored in any of these assays.

SMILES	ARNT TACC3 PPI	Efflux pump inh	SUMO Mot1 rescue	RTF Ca sens inh	UCH37 inh	cardiac RTF act	ARNT Alpha ctr-1	others
COc1cccc(C=NNC(=S)Nc2cccc(S(=O)(=O)N(C)C)c2)c1	/	/	/	/	0	/	/
Cc1no[n+]([O-])c1COc1cccc(C=NNc2nncn2N)c1	/	/	/	/	7	/	/
CCCC(=NNC(=O)C1CC1)c1ccc(Br)cc1	/	/	/	/	-2	/	/
O=C(CSc1ccc(-c2ccccn2)nn1)N1CCCC1	85*	0	-13	-9	-1	3	48µM*	ARNT Alpha ctr-2=23*
Cc1cccc(OCc2nc(-c3ccccn3)n[nH]2)c1	67*	0	-9	-2	5	-4	35µM*
c1ccc(-c2cccc(CNc3nc(-c4ccccn4)nnc3-c3ccccc3)c2)cc1	/	/	/	/	/	/	7.1µM*
CN(C)c1ccnc2sc3c(SCc4ccc(Cl)cc4)ncnc3c12	-2	0	120	7	3	1	/
CC(=NNC(=O)c1cccc(NN=C(C)c2ccccc2)c1)c1ccccc1	/	/	/	/	3	/	/
O=C(N[C@@H]1CC[C@@H](CCn2cc(-c3ccccn3)nn2)O[C@H]1CO)c1ccc(F)cc1	75*	/	/	/	/	/	47µM*
CC(C)NC(=O)N(C)C[C@H]1Oc2ccc(N(C)C)cc2CC(=O)N([C@@H](C)CO)C[C@@H]1C	60*	/	/	/	/	/	10%[42 µM]
CC(Cn1nc([N+](=O)[O-])cc1C)=NNC(=O)c1ccc(O)cc1O	/	/	/	/	4	/	/
Cc1c(Cl)c([N+](=O)[O-])nn1CC(=O)N1CCCC1	-4	0	-18	-6	6	-10	/
COc1ccc(Nc2c3ccccc3nc3ccccc23)cc1	7	0	-8	-3	0	-6	/
O=C(CSc1ccc(-c2ccccn2)nn1)NCc1ccc(Cl)cc1	53*	0	-25	10	6	-5	69µM*
CCOC(=O)Cc1nnc(NC(=O)c2ccccc2OCC)s1	-8	0	3	2	-5	2	/
COC(=O)c1c(N)n(-c2ccc(NC(C)=O)cc2)c2nc3ccccc3nc12	14*	0	-5	-2	-443	1	-18%
O=C1CNC(=O)/C1=C\N1CCCCC1	-4	0	16	2	5	1	/
C(=Nc1nccs1)c1cccnc1	/	/	/	/	5	/	/
CC1=C(C(=O)OCc2ccccc2)C(c2ccccc2)NC(=O)N1 (centres undefined)	1	0	-1	-1	1	-1	/
O=C(Cn1cnc2scc(-c3ccc(Cl)cc3)c2c1=O)N1CCOCC1	-4	0	14	1	2	4	/
CCOC(=O)N1CCN(Cc2nc(-c3cccc(Cl)c3)no2)CC1	29	0	-13	-8	0	4	/
O=C(CNC(=O)c1ccccc1Br)NN=Cc1ccccc1O	/	/	/	/	-28	/	/
CC(=O)c1cccc(NC(=S)NC(=O)c2cncc(Br)c2)c1	4	0	-8	-8	1	1	/
Cc1cccc(C(=O)Nc2nnc(-c3ccco3)o2)c1	56*	0	187	-1	6	1	-35%
O=C(N[C@H]1CC[C@H](CCn2cc(-c3ccccn3)nn2)O[C@H]1CO)c1cccnc1	85*	/	/	/	/	/	44µM*
SMILES	ARNT TACC3 PPI	Efflux pump inh	SUMO Mot1 rescue	RTF Ca sens inh	UCH37 inh	cardiac RTF act	ARNT Alpha ctr-1	others
O=C(Nc1nc(-c2ccccn2)cs1)c1ccc(S(=O)(=O)N2CCOCC2)cc1	/	/	/	/	/	/	/	ARNT Alpha ctr-2=6.5*
Cc1ccc(N(CC(=O)NC2CCCC2)C(=O)CCCC(=O)Nc2ccccn2)cc1C	-3	0	-2	-4	-3	1	/
CC(C)C(=O)NC(c1ccco1)c1cc(Cl)c2cccnc2c1O (centres undefined)	/	/	/	/	/	/	/	ARNT Alpha ctr-2=43*
CC(=O)NC(C)c1cc(Cl)c2cccnc2c1O (centres undefined)	52*	0	-15	-2	4	8	36µM*
CN(C)CCCNc1cc(O)c2ncccc2c1	64*	0	-4	-22	5	-5	6.2µM*
C#CCOc1ccc(OC)cc1C(c1c(C)[nH][nH]c1=O)c1c(C)[nH][nH]c1=O	37*	0	-11	5	1	2	2%

Screens deposited in PubChem BioAssay by several laboratories.
